Screening data: PubChem BioAssay, several laboratories
PMI act hi M6P – human PMI activators, high substrate, primary screen, biochemical, fluorescence intensity, near-saturating mannose 6-phosphate; coupled PMI enzyme assay, resazurin fluorescence, 20 min; active compounds read high; 1 = untreated enzyme, 0 = substrate-free blank; activation factor at 20 µM; actives 0.34% (n = 190,000);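 active = activation factor of 2 or more at 20 µM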
Target sequence (P34949 whole entry, looked up): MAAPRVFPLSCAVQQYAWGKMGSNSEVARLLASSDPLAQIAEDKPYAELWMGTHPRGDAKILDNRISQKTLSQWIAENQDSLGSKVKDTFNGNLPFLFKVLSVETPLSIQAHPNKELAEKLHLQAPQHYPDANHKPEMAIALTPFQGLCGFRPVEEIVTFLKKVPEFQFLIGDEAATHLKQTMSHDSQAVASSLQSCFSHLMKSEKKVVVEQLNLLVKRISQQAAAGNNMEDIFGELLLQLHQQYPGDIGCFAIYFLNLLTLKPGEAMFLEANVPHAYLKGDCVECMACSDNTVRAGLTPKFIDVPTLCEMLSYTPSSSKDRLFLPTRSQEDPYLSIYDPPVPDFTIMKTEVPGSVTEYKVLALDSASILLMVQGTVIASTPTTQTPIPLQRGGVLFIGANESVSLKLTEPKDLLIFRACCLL
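Technique: Diaphorase-driven resazurin-to-resorufin fluorescence, excitation 544, emission 590 nm | Assay system: Human PMI in coupled enzyme assay | Times: Enzyme reaction with compound 20 min at room temperature | Medium: HEPES-buffered pH 7.4 with magnesium and detergent | Reagent: Mannose-6-phosphate 1.0 mM (near-saturating) plus 0.22 mM NADP+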
Redox H2O2 prof – compounds producing H2O2 with reducing agent – biochemical, NIH compound library profiling, artefact control for MLSCN library redox annotation, primary screen; DTT-dependent redox cycling H2O2, phenol red/HRP absorbance; 100% = 100 µM peroxide control, 0% = buffer; activation, % at 10 µM; actives 0.03% (n = 200,000); AID 878, 2007;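 active = activation of at least 50% relative to the plate's high and low controls in the primary single-dose screen; inactive = activation below 50%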;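 note: compound incubated with DTT at 0.8 mM final as the reducing agent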
Diaphorase act – compounds boosting diaphorase resazurin reduction – biochemical, uHTS, resorufin fluorescence, counter-screen for diaphorase-coupled primary assays, primary screen. Diaphorase/resazurin coupled assay, 16 min; active compounds read high; 1 = vehicle wells, 0 = NADH-free wells. AID 1229, 2008. actives 0.005% (n = 190,000). activation factor at 20 µM;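 active = diaphorase activity raised at least twofold by the compound at 20 µM; inactive = activation factor below 2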
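Material: Clostridium kluyveri diaphorase, purified enzyme; Quantity: enzyme 0.07 U/mL final; Medium: HEPES pH 7.4 buffer with MgCl2 and Tween 20; Dosing: single compound dose of 20 µM, 1% DMSO final; Schedule: 16 min reaction at room temperature; Measured by: red resorufin fluorescence at 544/590 nm excitation/emission.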
Diaph inh CS – diaphorase inhibitors and chemical oxidizers, primary screen, counter-screen for diaphorase-coupled primary assays, biochemical, uHTS, resorufin fluorescence; diaphorase resazurin-to-resorufin fluorescence, NADH, 16 min; bacterial (C. kluyveri) enzyme, not human; inhibition, % at 20 µM; actives 0.69% (n = 190,000); AID 1217, 2008;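 active = primary screen inhibition at 20 µM above a set limit, cut at about 50% in these data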;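 note: plate controls were DMSO with full reaction for no effect and wells lacking NADH for full effect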
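Test system: bacterial diaphorase enzyme (C. kluyveri); Quantity: 0.14 U/mL diaphorase, enzyme working solution; Times: reaction incubation of 16 min at room temperature; Measured by: fluorescence of resorufin formed from resazurin, Ex 544/Em 590 nm; Benchmarks: positive control minus NADH, DMSO neutral control.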
G6PDH CS – L. mesenteroides G6PDH inhibitors, counter-screen for G6PDH-coupled screening assays, biochemical, Leuconostoc mesenteroides enzyme; inhibition, % at 5 µM; Purified L. mesenteroides G6PDH, diaphorase/resazurin coupled fluorescence, 45 min; AID 1020, 2008; actives 0.12% (n = 200,000); in the data active = inhibition above about 50%
PMI act – activators of human PMI, primary screen, biochemical, fluorescence intensity, near-Km mannose 6-phosphate; activation factor at 20 µM; AID 1214, 2008; actives 0.005% (n = 190,000); purified human PMI, coupled resazurin fluorescence, 20 min; active compounds read high; 1 = vehicle control, 0 substrate-free wells;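 active = activation factor of 2 or more at 20 µM, relative to plate controls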
* marks the source's active call; other numbers are inactive results; x = not tested or not shown. Compounds with a hit are over-represented: about 1.1% of the library has one in this group of screens.

SMILES	PMI act hi M6P	Redox H2O2 prof	Diaphorase act	Diaph inh CS	G6PDH CS	PMI act
CCCCn1c(N)nc2ccccc21	1	0.3	1	3.6	-0.9	1
O=c1[nH]c(-c2ccccc2)cs1	1.1	-0.1	0.9	8.3	3.7	1
COc1ccc(C(=O)NNc2ccccc2)cc1	2.4*	-0.5	1.1	-5.6	-3.1	1.7
CC(C)Cc1c2c([nH]c(=S)c1C#N)CCCC2	2*	0.1	0.8	16.5	-3.1	1.6
COc1ccc(-c2noc(=O)n2CC(=O)N2CCC(Cc3ccccc3)CC2)cc1	0.9	-0.8	0.7	29.9	-1.0	0.9
C=C1c2cc(C)ccc2NC(=O)N1c1ccc(C)cc1	2.4*	0.5	1	-0.4	16.3	1.9
O=C(CCNC(=O)c1ccccc1)Nc1cccnc1	1	-0.8	1	2.2	7.8	0.9
CCOc1cc(/C=C2\C(=O)NN(c3ccccc3)C2=O)cc([N+](=O)[O-])c1O	1.2	0.0	0.5	53.3*	6.1	1.3
Fc1ccc(Nc2nc3ccccc3s2)cc1	0.9	0.1	0.9	14.3	0.8	0.9
CSCCC(NC(=O)c1cccc([N+](=O)[O-])c1)C(=O)O (stereo unspecified)	1.1	-0.3	0.9	9.2	4.4	1
O=C(c1cc(-c2ccco2)on1)N1CCN(c2ccccc2)CC1	0.5	0.0	0.8	23.7	-7.3	0.5
N#Cc1c(-c2cccc(Br)c2)cc(-c2ccco2)[nH]c1=O	0.8	0.6	0.3	66.7*	5.6	1
O=C(CCN1C(=O)C2C3C=CC(C3)C2C1=O)NCCN1CCCc2ccccc21 (stereo unspecified)	2.1*	-0.1	0.9	6.0	11.4	1.5
O=C(Sc1nnnn1C1CCCCC1)c1cccs1	2.2*	2.2	1	1.0	20.0	1.6
Cc1cccc(N2CCc3c2nc2ccc(Br)cc2c3N)c1	0.4	0.9	0.2	77.8*	7.0	0.3
O=C(c1ccc(S(=O)(=O)c2ccccc2)cc1)N1CCc2ccccc2C1	0.4	0.0	0.5	51.3*	6.1	0.8
Cc1ccc(N2NC(=O)/C(=C/c3ccc(-c4ccc(Cl)c(C(=O)O)c4)o3)C2=O)cc1	0.8	-0.3	0.8	22.9	8.3	1
O=C(O)c1ccc2nc(-c3ccco3)c(-c3ccco3)nc2c1	0.9	0.0	0.2	83.6*	43.0	1.3
CCCCC(=O)NNC(=S)NC(=O)c1ccc(C)cc1	1.3	-1.2	0.7	32.1	9.6	1.1
O=C(O)c1ccc(NS(=O)(=O)c2ccc3c(c2)C(=O)c2ccccc2C3=O)cc1	1	-1.4	0.7	26.5	42.8	1.3
COc1ccc(CNC(=O)C(=O)NCCCn2ccnc2)cc1	x	-0.5	x	x	14.9	x
Cc1ccc(NC(=O)Nc2ccc(F)cc2)cc1Cl	1	-1.3	1	2.6	2.7	1
O=C(/C=C/c1ccc(Br)o1)Nc1nccs1	2*	0.2	0.9	8.3	3.0	1.6
Oc1oc(C=Nc2ccc(F)cc2F)c2ccccc12	2.3*	-0.6	1	-4.2	11.5	1.8
CC1(C)CC(N2CCCC2)=CC(=[N+]2CCCCCC2)C1	0.8	0.1	1	0.0	13.1	0.4
SMILES	PMI act hi M6P	Redox H2O2 prof	Diaphorase act	Diaph inh CS	G6PDH CS	PMI act
O=c1cc(O)c2sc(Nc3cccc(C(F)(F)F)c3)nc2[nH]1	0.5	0.5	0.3	65.8*	16.1	0.5
CC(C)CN1C(=O)C(=Nc2cccnc2)c2ccccc21	0.7	-1.0	0.9	6.1	6.9	0.9
Cc1ccc(CNC(=O)CNC(=S)N(Cc2ccccc2)Cc2ccccc2F)cc1	0.9	-2.6	0.8	21.7	-0.1	0.8
O=C(O)c1cc(-c2ccco2)nc2ccc(Br)cc12	1.3	-0.2	0.3	65.0*	-4.3	1.1
Nc1ccc2c3c(cccc13)CC2	0.4	-0.8	0.4	55.6*	40.3	0.5
CCCCCCCC[n+]1cccc(C(=O)N(CC)CC)c1	1	0.1	0.8	19.5	4.5	1
COc1ccc(NC(=S)Nc2cccc3cnccc23)cc1	0.4	0.9	0.4	56.1*	29.7	0.4
COc1ccc(NC(=S)Nc2ccc(Oc3ccccc3)cc2)cc1	0.9	3.8	1.1	-7.7	1.3	1
CCc1c(C)nc2ncnn2c1N1CCN(S(=O)(=O)c2ccc(OC)cc2)CC1	x	-0.1	x	x	7.1	x
O=C(C1=C(c2ccccc2)C(=O)c2ccccc2C1=O)c1ccccc1	0.3	1.0	0.6	39.9	57.7*	0.5
CCOC(=O)NC1(Nc2cccc(Cl)c2)Oc2ccccc2O1	0.6	0.3	0.4	55.1*	11.1	0.5
CCCCn1c(=O)[nH]c2nc3cc(N)ccc3nc2c1=O	0.5	0.6	0.3	66.6*	16.8	0.6
CCOc1ccc(-c2csc(/C(C#N)=C\c3ccc(O)c([N+](=O)[O-])c3)n2)cc1	0.8	0.4	0.1	86.8*	11.6	0.7
COC(=O)C1=NN(N=O)C2(CC(=O)N(c3cc(C)cc(C)c3)C2=O)C1 (stereo unspecified)	2*	0.1	0.9	14.8	16.1	1.5
O=C(NCCCn1ccnc1)c1cc2c(ccc3ccccc32)o1	1	-0.1	1.2	-15.1	2.4	1.1
Cc1ccc(SC(C)C(=O)Nc2ccc(S(=O)(=O)N3CCOCC3)cc2)cc1 (stereo unspecified)	0.9	-8.2	0.5	52.7*	10.4	0.8
CC(=O)NC(c1ccc(C)cc1)c1cc([N+](=O)[O-])c2cccnc2c1O (stereo unspecified)	0.4	0.0	0.4	60.2*	60.7*	0.7
CCCCCCOC(=O)Nc1ccc(S(=O)(=O)Nc2cccc([N+](=O)[O-])c2)cc1	1.1	0.2	0.8	21.5	1.9	1
C=C1c2ccccc2NC(=O)N1c1ccc(C)cc1	2.1*	0.0	1	2.8	-3.4	1.7
CCCCc1ccc(-c2csc(/C(C#N)=C\c3ccc(C)o3)n2)cc1	0.9	2.5	0.7	26.2	1.0	0.9
